Reference: article PMC2810401 (Biochemistry, 2010)
Values after ≈ are worked out from the molar mass of the structure shown. Values joined by “and” are separate entries in the source; they are usually repeats but may differ in a detail not shown here. Equal entries are not always repeated. Where two headings read alike, the source gives them in different places.

Key:
[1] = biological target: T1, ADC β-lactamase (Acinetobacter baumannii, UniProt Q6DRA1); details: obtained previously by same methodology; cited from earlier work
[2] = biological target: T1, ADC β-lactamase; assay: Ki in direct competition assays with ADC; assay type: biochemical
[3] = biological target: T1, ADC β-lactamase; assay: ESI-MS of intact ADC incubated with inhibitors; details: 14 μM ADC, 15 min, inhibitor: enzyme 20:1; error ± 3 amu
Summary of the method: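 ADC-7 was expressed in E. coli BL21(DE3) from pET24a(+) with 0.2 mM IPTG at 37 °C for 4 hr. It was purified by preparative isoelectric focusing and gel-filtration FPLC. Incubations were run with and without test compound, then quenched with 0.1% TFA, desalted on C18 and kept on ice. Samples were diluted to 10 μM in 50% acetonitrile/0.1% TFA, nanospray-infused at 0.5 μl/min for 2 min on a Q-TOF, and spectra were deconvoluted.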

[4] = tested on: E. coli DH10B blaADC; details: E. coli DH10B harboring blaADC; previous data; cited from earlier work

Row | Compound | Ki [1] [µM] | Ki [2] [µM] | Species observed in deconvoluted spectra [3] | Δ difference from β-lactamase molecular weight [3] | MIC [4] [µg/mL]
1 | O=C(O)[C@H]1/C(=C/CO)O[C@@H]2CC(=O)N21 [Clavulanate] | 4280 |  |  |  | 
2 | C[C@@H](O)[C@H]1C(=O)N2C(C(=O)O)=C(S[C@@H]3CN[C@H](CNS(N)(=O)=O)C3)[C@H](C)[C@H]12 [Doripenem] |  | 12.2 ± 0.4 | 41,058 amu and 41,015 amu | 420 amu and 377 amu | 
3 | C[C@@H](O)[C@H]1C(=O)N2C(C(=O)O)=C(S[C@@H]3CN[C@H](C(=O)Nc4cccc(C(=O)O)c4)C3)[C@H](C)[C@H]12 [Ertapenem] |  | 5.8 ± 0.2 | 41,069 amu and 41,112 amu | 431 amu and 474 amu | 0.06 (≈ 0.126 µM)
4 | C[C@@H](O)[C@H]1C(=O)N2C(C(=O)O)=C(SCCN=CN)C[C@H]12 [Imipenem] |  | 1.3 ± 0.1 | 40,936 amu and 40,893 amu | 298 amu and 255 amu | 
5 | C[C@@H](O)[C@H]1C(=O)N2C(C(=O)O)=C(S[C@@H]3CN[C@H](C(=O)N(C)C)C3)[C@H](C)[C@H]12 [Meropenem] |  | 19 ± 2 | 41,021 amu and 40,979 amu | 383 amu and 341 amu | 0.06 (≈ 0.156 µM)
6 | CC1(C)[C@H](C(=O)O)N2C(=O)C[C@H]2S1(=O)=O [Sulbactam] | 109 ± 3 |  |  |  | 
7 | C[C@]1(Cn2ccnn2)[C@H](C(=O)O)N2C(=O)C[C@H]2S1(=O)=O [Tazobactam] | 91 ± 21 |  |  |  | 
